Source: ChEMBL document CHEMBL4130571, “(+)- and (-)-Ecarlottones, Uncommon Chalconoids from Fissistigma latifolium with Pro-Apoptotic Activity” (J Nat Prod, 2017)
Active and inactive are the calls of the source. No cut-off for these calls is given here.

What was measured:
KB = assay: Cytotoxicity against human KB cells up to 10 uM; format: functional, cell-based
Bcl-xL/BAK = Bcl-xL/BAK (Homo sapiens, UniProt Q07817); assay: Inhibition of His-tagged Bcl-xL (unknown origin)/5-carboxyfluorescein-labeled Bak (unknown origin) protein protein interaction after 1 hr by fluorescence polarization assay
Sequence of Bcl-xL/BAK (Q07817 whole entry): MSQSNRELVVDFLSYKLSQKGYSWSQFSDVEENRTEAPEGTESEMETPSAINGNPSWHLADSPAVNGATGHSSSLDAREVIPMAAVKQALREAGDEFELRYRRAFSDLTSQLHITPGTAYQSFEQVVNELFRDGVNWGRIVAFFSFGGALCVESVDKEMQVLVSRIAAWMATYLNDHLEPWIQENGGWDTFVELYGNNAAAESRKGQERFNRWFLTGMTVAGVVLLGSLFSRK
Sequence of Bcl-xL/BAK (Q16611 whole entry, further chain): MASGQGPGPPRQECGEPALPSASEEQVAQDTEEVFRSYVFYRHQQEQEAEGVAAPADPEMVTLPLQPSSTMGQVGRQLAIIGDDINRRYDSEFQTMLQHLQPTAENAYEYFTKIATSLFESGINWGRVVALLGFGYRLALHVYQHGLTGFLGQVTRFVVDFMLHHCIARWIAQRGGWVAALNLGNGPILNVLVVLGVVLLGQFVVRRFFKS
Procedure, shortened: (§1)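 Competition FP assay displacing a fluorescent-tagged BH3-domain probe (Bak peptide for Bcl-xL, Bid peptide for Mcl-1). Run in triplicate, with reference BH3-mimetic positive controls.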

HUVEC (Homo sapiens) = assay: Cytotoxicity against HUVEC cells up to 10 uM
[1] = target: Induced myeloid leukemia cell differentiation protein Mcl-1/BH3-interacting domain death agonist (Homo sapiens, UniProt Q07820); assay: Inhibition of His-tagged MCL1 (unknown origin)/5-carboxyfluorescein-labeled Bid (unknown origin) protein protein interaction after 1 hr by fluorescence polarization assay; procedure, shortened: as §1
Sequence of Induced myeloid leukemia cell differentiation protein Mcl-1/BH3-interacting domain death agonist (Q07820 whole entry, the tested form may be a part): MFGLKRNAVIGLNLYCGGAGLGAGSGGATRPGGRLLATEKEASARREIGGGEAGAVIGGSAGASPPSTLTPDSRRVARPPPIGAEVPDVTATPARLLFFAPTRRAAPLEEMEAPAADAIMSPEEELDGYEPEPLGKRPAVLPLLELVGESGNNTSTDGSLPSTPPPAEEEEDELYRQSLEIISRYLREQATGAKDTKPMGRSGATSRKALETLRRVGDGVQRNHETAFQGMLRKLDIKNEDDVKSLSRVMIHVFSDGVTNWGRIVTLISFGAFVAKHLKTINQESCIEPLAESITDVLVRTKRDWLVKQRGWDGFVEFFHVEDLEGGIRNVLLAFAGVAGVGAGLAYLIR
Sequence of Induced myeloid leukemia cell differentiation protein Mcl-1/BH3-interacting domain death agonist (P55957 whole entry, further chain, the tested form may be a part): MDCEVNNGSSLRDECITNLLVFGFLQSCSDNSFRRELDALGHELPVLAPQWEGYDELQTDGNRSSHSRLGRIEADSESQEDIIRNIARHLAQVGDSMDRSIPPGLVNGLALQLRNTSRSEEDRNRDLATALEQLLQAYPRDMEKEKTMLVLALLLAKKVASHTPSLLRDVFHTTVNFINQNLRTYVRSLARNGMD

| Structure (SMILES) | Ki (Bcl-xL/BAK) | Activity (KB) | Activity (HUVEC (Homo sapiens)) | Ki [1] |
| --- | --- | --- | --- | --- |
| CC(C)=CCC[C@H](C)[C@@H]1C=C[C@]2(C(=O)O)[C@@H](CC(C)=C[C@H]2/C=C(\C)C2CCC(C(=O)O)CC2)C1 (some centres not stated) | 2.6 µM |  |  |  |
| COc1c(O)c2c(c(O)c1OC)C(=O)C[C@H](c1ccccc1)O2 | > 23 µM | inactive | inactive | > 33 µM |
| COC1=C(O)C(=O)/C(=C(\O)C2CC=C(CCC=C(C)C)CC2c2ccccc2)C(=O)C1=O (racemic) | 17.5 µM | inactive | inactive | 3.1 µM |
| CC(=O)C1CC=C(CCC=C(C)C)CC1c1ccccc1 (racemic) | > 23 µM | inactive | inactive | > 33 µM |
| CC(=O)C1CC(CCC=C(C)C)=CCC1c1ccccc1 (racemic) | > 23 µM | inactive | inactive | > 33 µM |
| COc1cc(/C=C/c2ccccc2)oc(=O)c1 [DESMETHOXYYANGONIN] | > 23 µM | inactive | inactive | > 33 µM |

Continued, in another order:

| Ki (Bcl-xL/BAK) | Structure (SMILES) | Activity (KB) | Activity (HUVEC (Homo sapiens)) | Ki [1] |
| --- | --- | --- | --- | --- |
| > 23 µM | COC1=C(O)C(=O)/C(=C(\O)[C@H]2CC=C(CCC=C(C)C)C[C@@H]2c2ccccc2)C(=O)C1=O | inactive | inactive | 7.4 µM |
| > 23 µM | COC1=C(OC)C(=O)C2=C(O[C@@H](c3ccccc3)CC2=O)C1=O | inactive | inactive | > 33 µM |
| 4.8 µM | COC1=C(O)C(=O)/C(=C(\O)[C@@H]2CC=C(CCC=C(C)C)C[C@H]2c2ccccc2)C(=O)C1=O | inactive | inactive | 2.4 µM |
| > 23 µM | CC(C)=CCCC1=CCC(C(=O)O)C(c2ccccc2)C1 (racemic) | inactive | inactive | > 33 µM |
